Measured values taken from ChEMBL document CHEMBL1772954, “Antifungal, cytotoxic and SAR studies of a series of N-alkyl, N-aryl and N-alkylphenyl-1,4-pyrrolediones and related compounds” (Bioorg Med Chem, 2011).
≈ marks a conversion by molar mass, not a printed value.

Tests used:
Nannizzia gypsea = test: Antifungal activity against Microsporum gypseum C 115 2000; type: functional
Summary of the method: (§1)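 Dermatophytes tested by CLSI M38-A2 microdilution in MOPS-buffered RPMI-1640 at pH 7.0. Inoculum 1-5 × 10^3 CFU/mL; compounds 250 to 0.24 µg/ml in twofold steps, final DMSO <1%. Incubated at 28 °C in a moist, dark chamber and read according to control growth. MIC is the lowest concentration with complete inhibition. MFC is the lowest concentration with no growth after duplicate subculture on SDA.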

NCI-H460 = test: Cytotoxicity against human H460 cells assessed as cell growth after 2 days by sulforhodamine B assay; type: functional; details: NCI-H460, 48 h
Summary of the method: (§2)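 NCI cell lines were run by the Monks method: cells were plated with compounds from DMSO stocks and incubated 2 days at 37 °C in 5% CO2, in duplicate. Cells were fixed with cold TCA, stained with 0.4% SRB, and the bound dye was solubilized in 10 mM tris-base and read at 515 nm. The zero-day control was subtracted, and GI50 was taken from the curves.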

Trichophyton rubrum = test: Antifungal activity against Trichophyton rubrum C 113 2000; type: functional; summary of the method: as §1
Aspergillus niger = test: Antifungal activity against Aspergillus niger ATCC 9029; type: functional
Summary of the method: (§3)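 Broth microdilution per CLSI M38-A2 in RPMI-1640 with MOPS at pH 7.0. Inoculum 1-5 × 10^3 CFU/mL, with twofold compound dilutions spanning 250-0.24 µg/ml (final DMSO <1%). Plates incubated at 35 °C, moist and dark, and read when the control fungus had grown. MIC is total growth inhibition. MFC comes from subculturing clear wells in duplicate onto SDA.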

Candida tropicalis = test: Antifungal activity against Candida tropicalis C 131 2000; type: functional
Summary of the method: (§4)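 CLSI M27-A3 broth microdilution in RPMI-1640 buffered to pH 7.0 with MOPS. Inoculum 1-5 × 10^3 CFU/mL. Compound twofold dilutions from 250 to 0.24 µg/ml, final DMSO <1%. Incubated at 35 °C in a moist, dark chamber and read at 48 h. MIC is the lowest concentration giving total growth inhibition. For MFC, 5 µL from clear wells was plated in duplicate on SDA; MFC is the lowest concentration with no growth.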

Candida albicans = test: Antifungal activity against Candida albicans ATCC 10213; type: functional; summary of the method: as §4
Aspergillus flavus = test: Antifungal activity against Aspergillus flavus ATCC 9170; type: functional; summary of the method: as §3
Aspergillus fumigatus = test: Antifungal activity against Aspergillus fumigatus ATCC 26934; type: functional; summary of the method: as §3
Saccharomyces cerevisiae = test: Antifungal activity against Saccharomyces cerevisiae ATCC 9763; type: functional; summary of the method: as §4
[1] = Cytotoxicity against human erythrocytes assessed as hemolysis by spectrometric analysis; type: cell-based, Erythrocyte
Summary of the method: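 Human heparinized red blood cells were washed in PBS at pH 7.0 and suspended at 4% in sterile 5% glucose. Compounds from DMSO stocks were diluted in 5% glucose to final concentrations of 250 to 0.24 µg/ml and incubated with the cells at 37 °C. Released hemoglobin was read at 540 nm. HC50 is the concentration giving 50% lysis relative to the drug-free value.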

[2] = system: Trichophyton mentagrophytes; test: Antifungal activity against Trichophyton mentagrophytes ATCC 9972; type: functional; summary of the method: as §1
MCF7 = test: Cytotoxicity against human MCF7 cells assessed as cell growth after 2 days by sulforhodamine B assay; type: functional; details: MCF7, 48 h; summary of the method: as §2
SF-268 = test: Cytotoxicity against human SF268 cells assessed as cell growth after 2 days by sulforhodamine B assay; type: functional; details: SF-268, 48 h; summary of the method: as §2
Cryptococcus neoformans = test: Antifungal activity against Cryptococcus neoformans ATCC 32264; type: functional; summary of the method: as §4

SMILES	MFC (Nannizzia gypsea) [µg/mL]	MIC (Nannizzia gypsea) [µg/mL]	GI50 (NCI-H460) [µg/mL]	MFC (Trichophyton rubrum) [µg/mL]	MIC (Trichophyton rubrum) [µg/mL]	MFC (Aspergillus niger) [µg/mL]	MIC (Aspergillus niger) [µg/mL]	MFC (Candida tropicalis) [µg/mL]	MIC (Candida tropicalis) [µg/mL]	MFC (Candida albicans) [µg/mL]	MIC (Candida albicans) [µg/mL]	MFC (Aspergillus flavus) [µg/mL]	MIC (Aspergillus flavus) [µg/mL]	MFC (Aspergillus fumigatus) [µg/mL]	MIC (Aspergillus fumigatus) [µg/mL]	MFC (Saccharomyces cerevisiae) [µg/mL]	MIC (Saccharomyces cerevisiae) [µg/mL]	HC50 [1] [µg/mL]	MFC [2] [µg/mL]	MIC [2] [µg/mL]	also measured
O=C1C(Cl)=C(Cl)C(=O)N1Cc1ccccc1	31.2 (≈ 122 µM)	15.6 (≈ 61 µM)	> 10	15.6 (≈ 61 µM)	7.81 (≈ 30.5 µM)	62.5 (≈ 244 µM)	31.2 (≈ 122 µM)	31.2 (≈ 122 µM)	31.2 (≈ 122 µM)	31.2 (≈ 122 µM)	15.6 (≈ 61 µM)	31.2 (≈ 122 µM)	31.2 (≈ 122 µM)	31.2 (≈ 122 µM)	15.6 (≈ 61 µM)	15.6 (≈ 61 µM)	7.81 (≈ 30.5 µM)	> 250	15.6 (≈ 61 µM)	7.81 (≈ 30.5 µM)	GI50 (MCF7): > 10 µg/mL; GI50 (SF-268): > 10 µg/mL; MFC (Cryptococcus neoformans): 15.6 µg/mL (≈ 61 µM); MIC (Cryptococcus neoformans): 7.81 µg/mL (≈ 30.5 µM)
Cc1ccc(N2C(=O)C=CC2=O)cc1	3.9 (≈ 20.8 µM)	1.95 (≈ 10.4 µM)	> 10	3.9 (≈ 20.8 µM)	1.95 (≈ 10.4 µM)	31.2 (≈ 167 µM)	15.6 (≈ 83.5 µM)	31.2 (≈ 167 µM)	15.6 (≈ 83.5 µM)	31.2 (≈ 167 µM)	15.6 (≈ 83.5 µM)	15.6 (≈ 83.5 µM)	15.6 (≈ 83.5 µM)	62.5 (≈ 334 µM)	31.2 (≈ 167 µM)	7.81 (≈ 41.7 µM)	3.9 (≈ 20.8 µM)	> 250	7.81 (≈ 41.7 µM)	1.95 (≈ 10.4 µM)	GI50 (MCF7): > 10 µg/mL; GI50 (SF-268): > 10 µg/mL; MFC (Cryptococcus neoformans): 7.81 µg/mL (≈ 41.7 µM); MIC (Cryptococcus neoformans): 3.9 µg/mL (≈ 20.8 µM)
O=C1C=CC(=O)N1CCCCc1ccccc1	1.95 (≈ 8.5 µM)	0.97 (≈ 4.23 µM)	> 10	0.97 (≈ 4.23 µM)	0.48 (≈ 2.09 µM)	7.81 (≈ 34.1 µM)	7.81 (≈ 34.1 µM)	15.6 (≈ 68.2 µM)	7.81 (≈ 34.1 µM)	7.81 (≈ 34.1 µM)	3.9 (≈ 17 µM)	15.6 (≈ 68.2 µM)	7.81 (≈ 34.1 µM)	31.2 (≈ 136 µM)	15.6 (≈ 68.2 µM)	1.95 (≈ 8.5 µM)	0.97 (≈ 4.23 µM)	> 250	7.81 (≈ 34.1 µM)	3.9 (≈ 17 µM)	GI50 (MCF7): > 10 µg/mL; GI50 (SF-268): > 10 µg/mL; MFC (Cryptococcus neoformans): 31.2 µg/mL (≈ 136 µM); MIC (Cryptococcus neoformans): 15.6 µg/mL (≈ 68.2 µM)
O=C1C=CC(=O)N1c1ccc(F)cc1F	7.81 (≈ 37.3 µM)	3.9 (≈ 18.6 µM)	> 10	7.81 (≈ 37.3 µM)	3.9 (≈ 18.6 µM)	31.2 (≈ 149 µM)	15.6 (≈ 74.7 µM)	31.2 (≈ 149 µM)	15.6 (≈ 74.7 µM)	31.2 (≈ 149 µM)	15.6 (≈ 74.7 µM)	62.5 (≈ 299 µM)	62.5 (≈ 299 µM)	31.2 (≈ 149 µM)	31.2 (≈ 149 µM)	15.6 (≈ 74.7 µM)	7.81 (≈ 37.3 µM)	> 250	7.81 (≈ 37.3 µM)	3.9 (≈ 18.6 µM)	GI50 (MCF7): > 10 µg/mL; GI50 (SF-268): > 10 µg/mL; MFC (Cryptococcus neoformans): 7.81 µg/mL (≈ 37.3 µM); MIC (Cryptococcus neoformans): 7.81 µg/mL (≈ 37.3 µM)
COc1ccc(N2C(=O)C=CC2=O)cc1	7.81 (≈ 38.4 µM)	3.9 (≈ 19.2 µM)	> 10	3.9 (≈ 19.2 µM)	3.9 (≈ 19.2 µM)	62.5 (≈ 308 µM)	31.2 (≈ 154 µM)	125 (≈ 615 µM)	62.5 (≈ 308 µM)	125 (≈ 615 µM)	62.5 (≈ 308 µM)	125 (≈ 615 µM)	62.5 (≈ 308 µM)	125 (≈ 615 µM)	62.5 (≈ 308 µM)	62.5 (≈ 308 µM)	31.2 (≈ 154 µM)	> 250	7.81 (≈ 38.4 µM)	3.9 (≈ 19.2 µM)	GI50 (MCF7): > 10 µg/mL; GI50 (SF-268): > 10 µg/mL; MFC (Cryptococcus neoformans): 15.6 µg/mL (≈ 76.9 µM); MIC (Cryptococcus neoformans): 15.6 µg/mL (≈ 76.9 µM)
O=C1C=CC(=O)N1c1ccc2c(c1)OCO2	1.95 (≈ 8.98 µM)	1.95 (≈ 8.98 µM)	> 10	3.9 (≈ 18 µM)	1.95 (≈ 8.98 µM)	125 (≈ 576 µM)	62.5 (≈ 288 µM)	62.5 (≈ 288 µM)	31.2 (≈ 144 µM)	62.5 (≈ 288 µM)	31.2 (≈ 144 µM)	125 (≈ 576 µM)	62.5 (≈ 288 µM)	125 (≈ 576 µM)	62.5 (≈ 288 µM)	15.6 (≈ 72 µM)	7.81 (≈ 36 µM)	> 250	3.9 (≈ 18 µM)	1.95 (≈ 8.98 µM)	GI50 (MCF7): > 10 µg/mL; GI50 (SF-268): > 10 µg/mL; MFC (Cryptococcus neoformans): 15.6 µg/mL (≈ 72 µM); MIC (Cryptococcus neoformans): 7.81 µg/mL (≈ 36 µM)
O=C1C=CC(=O)N1c1ccc(F)cc1	7.81 (≈ 40.9 µM)	3.9 (≈ 20.4 µM)	> 10	7.81 (≈ 40.9 µM)	3.9 (≈ 20.4 µM)	7.81 (≈ 40.9 µM)	7.81 (≈ 40.9 µM)	15.6 (≈ 81.8 µM)	15.6 (≈ 81.8 µM)	15.6 (≈ 81.8 µM)	15.6 (≈ 81.8 µM)	15.6 (≈ 81.8 µM)	15.6 (≈ 81.8 µM)	31.2 (≈ 163 µM)	15.6 (≈ 81.8 µM)	7.81 (≈ 40.9 µM)	3.9 (≈ 20.4 µM)	> 250	7.81 (≈ 40.9 µM)	3.9 (≈ 20.4 µM)	GI50 (MCF7): > 10 µg/mL; GI50 (SF-268): > 10 µg/mL; MFC (Cryptococcus neoformans): 15.6 µg/mL (≈ 81.8 µM); MIC (Cryptococcus neoformans): 7.81 µg/mL (≈ 40.9 µM)
